Results published in ChEMBL document CHEMBL4130408, “Photoactivation provides a mechanistic explanation for pan-assay interference behaviour of 2-aminopyrroles in lipoxygenase inhibition” (Eur J Med Chem, 2017).

Legend:
[1] = molecular target: T1, Polyunsaturated fatty acid lipoxygenase ALOX15 (Homo sapiens, UniProt P16050); test: Inhibition of recombinant human 15-LOX-1 expressed in Escherichia coli BL21(DE3) using linoleic acid as substrate preincubated for 10 mins followed by substrate addition
T1 sequence (P16050 whole entry): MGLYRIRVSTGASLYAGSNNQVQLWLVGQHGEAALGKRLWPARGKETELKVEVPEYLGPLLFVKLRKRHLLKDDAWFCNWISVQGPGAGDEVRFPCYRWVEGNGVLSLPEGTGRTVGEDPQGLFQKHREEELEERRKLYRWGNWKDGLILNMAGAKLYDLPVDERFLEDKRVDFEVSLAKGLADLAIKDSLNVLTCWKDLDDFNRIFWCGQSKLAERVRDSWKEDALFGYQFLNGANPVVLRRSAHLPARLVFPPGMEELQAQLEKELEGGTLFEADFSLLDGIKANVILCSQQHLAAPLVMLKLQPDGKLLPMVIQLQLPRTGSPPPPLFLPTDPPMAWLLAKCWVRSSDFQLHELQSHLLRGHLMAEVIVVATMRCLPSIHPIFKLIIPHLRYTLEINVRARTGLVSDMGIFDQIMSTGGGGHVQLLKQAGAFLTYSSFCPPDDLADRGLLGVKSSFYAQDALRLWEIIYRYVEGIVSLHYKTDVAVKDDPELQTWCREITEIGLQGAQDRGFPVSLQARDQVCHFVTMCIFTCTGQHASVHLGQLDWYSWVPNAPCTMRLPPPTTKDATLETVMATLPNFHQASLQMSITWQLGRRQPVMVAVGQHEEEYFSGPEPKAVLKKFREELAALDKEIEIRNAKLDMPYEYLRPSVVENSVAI

[2] = molecular target: T2, Polyunsaturated fatty acid lipoxygenase ALOX15 (Homo sapiens) (UniProt P16050); test: Inhibition of recombinant human 15-LOX-1 expressed in Escherichia coli BL21(DE3) assessed as residual activity at 50 uM using linoleic acid as substrate preincubated for 10 mins followed by substrate addition
T2 sequence (whole entry): T1 sequence (P16050 whole entry)
Procedure, shortened: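 h-15-LOX-1 (1:100 enzyme stock, 1:400 final) preincubated 10 min at room temperature with inhibitor in 25 mM HEPES pH 7.4, then linoleic acid added to 25 µM final (inhibitor 50 µM final). 13(S)-HpODE formation read as A234 over time, rate taken from linear part within first 16 min; no-inhibitor = 100%, no-enzyme = 0%. Triplicate.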

HCC-1.2 = test: Cytotoxicity against human HCC1.2 cells assessed as growth inhibition after 48 hrs by neutral red assay; type: functional; conditions: for CC50: HCC-1.2, 48 h, read-out: LD50 (the source's name)
Procedure, shortened: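 HCC-1.2 hepatocarcinoma cells grown in RPMI1640 with 10% heat-inactivated FCS at 37 °C, 5% CO2. 2 × 10^5 cells/well seeded and grown 48 h. Viable cells quantified by neutral red (50 μg/mL) uptake from serum-free medium over 2 h. Dye dissolved in 1% acetic acid/70% ethanol, read as absorbance 560 minus 620 nm. Triplicate wells; three to five independent experiments; LD50 reported.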

SMILES | Activity [2] [%] | other results
CCOC(=O)c1ccc(N)[nH]1 |  | IC50 [1]: > 100 µM
Nc1[nH]c(C(=O)c2ccccc2)c(-c2ccc(Cl)cc2Cl)c1C(=O)c1cccs1 |  | IC50 [1]: > 100 µM
Nc1[nH]c(C(=O)c2ccccc2)c(-c2ccccc2Cl)c1C(=O)c1cccc(Cl)c1 |  | IC50 [1]: > 100 µM
Nc1[nH]c(C(=O)c2ccccc2)c(-c2c(F)cccc2F)c1C(=O)c1ccc(Cl)c(Cl)c1 | 100 | IC50 [1]: > 100 µM
Nc1[nH]c(C(=O)c2ccccc2)c(-c2ccc(Cl)cc2Cl)c1C(=O)c1ccccc1 | 73.1 | IC50 [1]: > 100 µM
CCOC(=O)c1ccc[nH]1 |  | IC50 [1]: > 100 µM
Nc1[nH]c(C(=O)c2ccccc2)c(-c2ccc3c(c2)OCO3)c1C(=O)c1cccc(Cl)c1 |  | IC50 [1]: > 100 µM
Nc1[nH]c(C(=O)c2ccccc2)c(-c2ccc(Cl)cc2)c1C(=O)c1cccc(Cl)c1 |  | IC50 [1]: > 100 µM
Nc1[nH]c(C(=O)c2ccccc2)c(-c2ccc(-c3ccccc3)cc2)c1C(=O)c1cccc(Cl)c1 |  | IC50 [1]: > 100 µM
Nc1[nH]c(C(=O)c2ccccc2)c(-c2cccc(Cl)c2)c1C(=O)c1cccc(Cl)c1 |  | IC50 [1]: > 100 µM
NC(=O)c1c(N)[nH]c(C(=O)c2ccccc2)c1-c1ccc(Cl)cc1Cl | 109 | IC50 [1]: > 100 µM
Nc1[nH]c(C(=O)c2ccccc2)c(-c2cccc3ccccc23)c1C(=O)c1ccc(Cl)c(Cl)c1 |  | IC50 [1]: > 100 µM
Nc1[nH]c(C(=O)c2ccccc2)c(-c2ccncc2)c1C(=O)c1cccc(Cl)c1 |  | IC50 [1]: > 100 µM
Nc1[nH]c(C(=O)c2ccccc2)c(-c2ccncc2)c1C(=O)NCc1cccc2ccccc12 | 95.1 | 
Nc1[nH]c(C(=O)c2ccccc2)c(-c2ccc(Cl)c(F)c2)c1C(=O)c1c[nH]c2ccccc12 | 91.7 | 
Nc1[nH]c(C(=O)c2ccccc2)c(-c2ccc3ccccc3c2)c1C(=O)NCc1ccc(F)cc1 | 86 | 
COc1ccc(C(=O)c2[nH]c(N)c(C(=O)NCCc3c[nH]c4ccccc34)c2-c2ccc(OC)c(OC)c2)cc1 | 70.3 | 
CCCCNC(=O)c1c(N)[nH]c(C(=O)c2ccc(F)cc2)c1-c1ccc(Cl)cc1C | 107 | 
Nc1[nH]c(C(=O)c2ccccc2)c(-c2ccccc2Br)c1C(=O)NCc1ccc(-c2ccccc2)cc1 | 91.3 | 
Nc1[nH]c(C(=O)c2ccccc2)c(-c2ccc(Cl)cc2)c1C(=O)O | 87.9 | 
Nc1[nH]c2ccccc2c1C(=O)NCCc1ccc(Cl)cc1Cl | 104 | 
CCCCCCCCCCCCCCNC(=O)c1c(N)[nH]c(C(=O)c2ccc(Br)cc2)c1-c1ccc(Br)cc1 | 99.2 | 
Nc1[nH]c(C(=O)c2ccccc2)c(-c2ccccc2Br)c1C(=O)NCCc1ccc(Cl)cc1Cl | 93.8 | 
Nc1[nH]c(C(=O)c2ccccc2)c(-c2ccc(Cl)cc2Cl)c1C(=O)c1cccc(F)c1 |  | IC50 [1]: > 100 µM

SMILES | Activity [2] [%] | other results
Nc1[nH]c(C(=O)c2ccccc2)c(-c2ccc(Cl)cc2)c1C(=O)c1c[nH]c2cc(F)ccc12 | 86.5 to 87.5 | 
CN(C)CCCNC(=O)c1c(N)[nH]c(C(=O)c2ccc(Br)cc2)c1-c1ccc(Br)cc1 | 114 | 
CC(C)(C)C(=O)c1c(N)[nH]c(C(=O)c2ccccc2)c1-c1ccc([N+](=O)[O-])cc1 | 110 | 
CN(C)c1ccc(-c2c(C(=O)c3ccccc3)[nH]c(N)c2C(N)=O)cc1 | 103 | 
NC(=O)c1c(N)[nH]c(C(=O)c2ccccc2)c1-c1ccccn1 | 82.1 | 
Nc1[nH]c(C(=O)c2ccc(Br)cc2)c(-c2cccc3ccccc23)c1C(=O)NCCc1c[nH]c2ccccc12 | 46.7 | 
Nc1[nH]c(C(=O)c2ccc(Br)cc2)c(-c2ccc(Br)cc2)c1C(=O)N1CCOCC1 | 87 | 
Nc1[nH]c(C(=O)c2ccccc2)c(-c2ccccn2)c1C(=O)c1c[nH]c2cc(F)ccc12 | 98.5 | 
Nc1[nH]c(C(=O)c2ccccc2)c(-c2cccc3ccccc23)c1C(=O)NCc1ccc(Cl)cc1Cl | 115 | 
Nc1[nH]c(C(=O)c2ccccc2)c(-c2ccc(Cl)cc2F)c1C(=O)NCCc1c[nH]c2ccccc12 | 74.8 | 
CC(NC(=O)c1c(N)[nH]c(C(=O)c2ccccc2)c1-c1ccccc1Br)c1cccc2ccccc12 (configuration not stated) | 71.3 | 
COC(=O)c1c(N)[nH]c(C(=O)c2ccccc2)c1-c1ccccc1Br | 74.8 | 
Nc1[nH]c(C(=O)c2ccccc2)c(-c2cccc3ccccc23)c1C(=O)NC1CCCCC1 | 65.6 | 
COc1ccc(C(=O)c2[nH]c(N)c(C(=O)NCCc3c[nH]c4ccccc34)c2-c2c(F)cccc2Cl)cc1 | 71.3 | 
COc1ccc(-c2c(C(=O)c3ccccc3)[nH]c(N)c2C(=O)c2ccccc2)cc1OC | 97.9 to 105 | 
NC(=O)c1c(N)[nH]c(C(=O)c2ccccc2)c1-c1ccccc1Br | 87.4 | 
COc1ccc(C(=O)c2[nH]c(N)c(C(=O)NCCc3c[nH]c4ccccc34)c2-c2ccc(Cl)cc2Cl)cc1 | 64.5 | 
Nc1[nH]c(C(=O)c2ccccc2)c(-c2ccc(Cl)cc2Cl)c1C(=O)c1cccc(Br)c1 |  | IC50 [1]: 6.3 µM; Activity (HCC-1.2): Dose-dependent effect; CC50 (HCC-1.2): 1.64 µM
Nc1[nH]c(C(=O)c2ccccc2)c(-c2ccc(Br)cc2)c1C(=O)NC1CC1 | 94.3 | 
Nc1[nH]c(C(=O)c2ccc(Br)cc2)c(-c2ccccc2)c1C(=O)NCCc1c[nH]c2ccccc12 | 69 | 
Nc1[nH]c(C(=O)c2ccccc2)c(-c2ccccc2C(F)(F)F)c1C(=O)NCc1cccc2ccccc12 | 85 | 
Nc1[nH]c(C(=O)c2ccc(Br)cc2)c(-c2ccc(Br)cc2)c1C(=O)NCc1cccc2ccccc12 | 77.6 | 
Nc1[nH]c(C(=O)c2ccc(Br)cc2)c(-c2ccncc2)c1C(=O)NCCc1c[nH]c2ccccc12 | 86.1 | 
Nc1[nH]c(C(=O)c2ccccc2)c(-c2ccncc2)c1C(=O)NCc1ccc(Cl)cc1 | 86.6 | 

SMILES | Activity [2] [%] | other results
CC(C)(C)C(=O)c1c(N)[nH]c(C(=O)c2ccccc2)c1-c1ccccc1Br | 82.9 | 
Nc1[nH]c(C(=O)c2ccccc2)c(-c2cccnc2)c1C(=O)c1cccc(Cl)c1 |  | IC50 [1]: > 100 µM
COc1ccccc1CCNC(=O)c1c(N)[nH]c(C(=O)c2ccccc2)c1-c1ccc(Cl)cc1Cl | 91.7 | 
Nc1[nH]c2cc(C(F)(F)F)ccc2c1C(=O)NCc1ccc(F)cc1 | 102 | 
Nc1[nH]c(C(=O)c2ccccc2)c(-c2ccccc2)c1C(=O)NCCc1c[nH]c2ccccc12 | 63.2 | 
Cc1[nH]c2ccccc2c1C(=O)c1c(N)[nH]c(C(=O)c2ccc(Br)cc2)c1-c1ccc(Br)cc1 | 29.7 | 
Nc1[nH]c(C(=O)c2ccccc2)c(-c2ccc(Cl)cc2)c1C(=O)c1ccc(Cl)cc1 | 100 | 
Nc1[nH]c(C(=O)c2ccccc2)c(-c2ccc(Cl)cc2Br)c1C(=O)c1cccs1 | 91.2 | 
Nc1[nH]c(C(=O)c2ccc(Br)cc2)c(-c2ccc(Cl)cc2Cl)c1C(=O)NCCc1c[nH]c2ccccc12 | 69.3 | 
Nc1[nH]c(C(=O)c2ccc(Cl)cc2)c(-c2ccc(Br)cc2)c1C(=O)NCc1ccc(Cl)cc1Cl | 105 | 
COc1ccc(C(=O)c2[nH]c(N)c(C(=O)NCCc3ccc(Cl)cc3Cl)c2-c2ccccc2Br)cc1 | 86.4 | 
Nc1[nH]c(C(=O)c2ccc(Br)cc2)c(-c2ccccc2Br)c1C(=O)NCCc1c[nH]c2ccccc12 | 83.1 | 
Nc1[nH]c(C(=O)c2ccc(Br)cc2)c(-c2ccc(F)cc2)c1C(=O)NCCc1c[nH]c2ccccc12 | 68.9 | 
Nc1[nH]c(C(=O)c2ccccc2)c(-c2ccc(O)cc2)c1C(=O)NCCc1c[nH]c2ccccc12 | 53.3 | 
Cc1ccc([C@H](C)NC(=O)c2c(N)[nH]c(C(=O)c3ccccc3)c2-c2cc(Cl)cc(Cl)c2)cc1 | 77.3 | 
Nc1[nH]c(C(=O)c2ccccc2)c(-c2ccc3ccccc3c2)c1C(=O)c1ccc(Cl)c(Cl)c1 |  | Activity (HCC-1.2): Dose-dependent effect; CC50 (HCC-1.2): 2.64 µM
Cc1ccc(-c2c(C(=O)c3ccccc3)[nH]c(N)c2C(=O)NCc2ccc(Cl)cc2)cc1 | 94.4 | 
Nc1[nH]c(C(=O)c2ccccc2)c(-c2ccccc2C(F)(F)F)c1C(=O)NC1CCCCC1 | 101 | 
Nc1[nH]c(C(=O)c2ccc(Br)cc2)c(-c2ccc(Br)cc2)c1C(=O)NC1CC1 | 95 | 
CC(C)(C)C(=O)c1c(N)[nH]c(C(=O)c2ccccc2)c1-c1ccc(F)cc1 | 91.4 | 
Nc1[nH]c(C(=O)c2ccccc2)c(-c2ccc(Cl)cc2)c1C(=O)NCc1ccco1 | 88.8 | 
Nc1[nH]c(C(=O)c2ccc(Br)cc2)c(-c2ccc(Br)cc2)c1C(=O)N1CCCCC1 | 63.3 | 
N#Cc1c(N)[nH]c(C(=O)c2ccccc2)c1-c1ccccc1Br | 62.3 | 
